Reference: ChEMBL document CHEMBL1154235, “Rational design and semisynthesis of betulinic acid analogues as potent topoisomerase inhibitors” (J Nat Prod, 2009)
Calls of active or inactive are those of the source. No cut-off for these calls is given here.

Key:
SF-539 = test: Cytotoxicity against human SF539 cells assessed as cell growth at 10 uM; format: functional; settings: read-out: Activity
Method in brief: (§1)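 Single-dose screen at 10 µM against the 60 human cell line panel, run by the NCI Developmental Therapeutics Program and scored as cell growth.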

SK-OV-3 = test: Cytotoxicity against human SKOV3 cells assessed as cell growth at 10 uM; format: functional; settings: read-out: Activity; method in brief: as §1
A498 = test: Cytotoxicity against human A498 cells assessed as cell growth at 10 uM; format: functional; settings: read-out: Activity; method in brief: as §1
SNB-75 = test: Cytotoxicity against human SNB75 cells assessed as cell growth at 10 uM; format: functional; settings: read-out: Activity
MOLT-4 = test: Cytotoxicity against human MOLT4 cells assessed as cell growth at 10 uM; format: functional; settings: read-out: Activity; method in brief: as §1
ACHN = test: Cytotoxicity against human ACHN cells assessed as cell growth at 10 uM; format: functional; settings: read-out: Activity; method in brief: as §1
HL-60(TB) = test: Cytotoxicity against human HL-60(TB) cells assessed as cell growth at 10 uM; format: functional; settings: read-out: Activity
Method in brief: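 Single-dose screen run externally by the NCI Developmental Therapeutics Program across its 60 human tumour cell line panel. Compound tested at 10 µM.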

CAKI-1 = test: Cytotoxicity against human Caki1 cells assessed as cell growth at 10 uM; format: functional; settings: read-out: Activity; method in brief: as §1
HCT-15 = test: Cytotoxicity against human HCT15 cells assessed as cell growth at 10 uM; format: functional; settings: read-out: Activity; method in brief: as §1
HCT-116 = test: Antiproliferative activity against human HCT116 cells after 3 days by XTT assay; format: functional, cell-based; settings: HCT-116, 72 h
Method in brief: (§2)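 Cells plated at 4000/well and grown 1 day at 37 °C, then exposed to a range of drug concentrations for 3 more days. Read-out by XTT tetrazolium reduction on a plate reader. Each concentration run in triplicate. IC50 taken from a linear-quadratic fit. Assays repeated two or three times and reported as mean ± SE. HCT-116 kept in modified McCoy's 5a and SW948 in Leibovitz's L-15, each with 10% heat-inactivated FBS and 2 mM L-glutamine.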

A549 = test: Cytotoxicity against human A549 cells assessed as cell growth at 10 uM; format: functional; settings: read-out: Activity; method in brief: as §1
NCI-H460 = test: Cytotoxicity against human NCI-H460 cells assessed as cell growth at 10 uM; format: functional; settings: read-out: Activity; method in brief: as §1
MCF7 = test: Cytotoxicity against human MCF7 cells assessed as cell growth at 10 uM; format: functional; settings: read-out: Activity; method in brief: as §1
UACC-62 = test: Cytotoxicity against human UACC62 cells assessed as cell growth at 10 uM; format: functional; settings: read-out: Activity
[1] = biological target: T1, DNA topoisomerase 1 (Homo sapiens) (UniProt P11387); test: Inhibition of topoisomerase 1 catalytic activity assessed as relaxation of supercoiled plasmid DNA at 100 uM after 30 mins by agarose gel electrophoresis
T1 sequence (whole entry): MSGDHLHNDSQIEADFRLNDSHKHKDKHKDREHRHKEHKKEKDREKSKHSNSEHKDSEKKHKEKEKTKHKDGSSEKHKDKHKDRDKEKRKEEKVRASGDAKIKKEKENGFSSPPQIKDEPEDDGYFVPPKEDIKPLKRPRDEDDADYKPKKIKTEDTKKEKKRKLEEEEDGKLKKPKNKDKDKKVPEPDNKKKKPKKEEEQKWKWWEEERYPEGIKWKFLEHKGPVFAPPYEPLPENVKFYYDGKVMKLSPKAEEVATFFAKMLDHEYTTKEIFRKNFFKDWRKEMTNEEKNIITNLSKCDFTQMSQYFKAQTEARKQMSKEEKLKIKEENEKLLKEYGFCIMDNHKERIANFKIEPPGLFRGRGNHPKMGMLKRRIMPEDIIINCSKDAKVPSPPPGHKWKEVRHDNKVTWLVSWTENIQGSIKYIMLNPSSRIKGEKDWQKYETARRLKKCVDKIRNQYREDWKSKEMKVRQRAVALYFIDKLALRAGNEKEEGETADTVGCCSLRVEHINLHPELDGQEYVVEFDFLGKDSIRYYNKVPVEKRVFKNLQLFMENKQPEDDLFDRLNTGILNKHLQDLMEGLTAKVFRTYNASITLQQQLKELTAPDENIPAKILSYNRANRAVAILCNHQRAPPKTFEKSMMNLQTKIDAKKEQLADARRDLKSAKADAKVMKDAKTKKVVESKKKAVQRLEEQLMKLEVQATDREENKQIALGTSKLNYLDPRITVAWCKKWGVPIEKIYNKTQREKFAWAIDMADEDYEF
Method in brief: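 Compound at 100 µM final with topoisomerase I (2U), 37 °C 30 min. Stopped with 1% SDS, proteinase K digestion, 1% agarose TAE gel, ethidium bromide stain, imaging quantitation. Scored 0 to 3+ against camptothecin.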

M14 = test: Cytotoxicity against human M14 cells assessed as cell growth at 10 uM; format: functional; settings: read-out: Activity; method in brief: as §1
MDA-MB-231 [2] = test: Cytotoxicity against human MDA-MB-231 cells assessed as cell growth at 10 uM; format: functional; settings: read-out: Activity; method in brief: as §1
Malme-3M = test: Cytotoxicity against human MALME-3M cells assessed as cell growth at 10 uM; format: functional; settings: read-out: Activity; method in brief: as §1
SN12C = test: Cytotoxicity against human SN12C cells assessed as cell growth at 10 uM; format: functional; settings: read-out: Activity; method in brief: as §1
NCI-H322M = test: Cytotoxicity against human NCI-H322M cells assessed as cell growth at 10 uM; format: functional; settings: read-out: Activity; method in brief: as §1
SK-MEL-5 = test: Cytotoxicity against human SK-MEL-5 cells assessed as cell growth at 10 uM; format: functional; settings: read-out: Activity; method in brief: as §1
HCC 2998 = test: Cytotoxicity against human HCC2998 cells assessed as cell growth at 10 uM; format: functional; settings: read-out: Activity; method in brief: as §1
OVCAR-3 = test: Cytotoxicity against human OVCAR-3 cells assessed as cell growth at 10 uM; format: functional; settings: read-out: Activity; method in brief: as §1
SW948 = test: Antiproliferative activity against human SW948 cells after 3 days by XTT assay; format: functional, cell-based; settings: SW948, 72 h; method in brief: as §2
TK-10 = test: Cytotoxicity against human TK10 cells assessed as cell growth at 10 uM; format: functional; settings: read-out: Activity
LOX IMVI = test: Cytotoxicity against human LOXIMVI cells assessed as cell growth at 10 uM; format: functional; settings: read-out: Activity; method in brief: as §1
RPMI-8226 = test: Cytotoxicity against human RPMI8226 cells assessed as cell growth at 10 uM; format: functional; settings: read-out: Activity; method in brief: as §1
NCI-H226 = test: Cytotoxicity against human NCI-H226 cells assessed as cell growth at 10 uM; format: functional; settings: read-out: Activity; method in brief: as §1
SF-295 = test: Cytotoxicity against human SF295 cells assessed as cell growth at 10 uM; format: functional; settings: read-out: Activity; method in brief: as §1
MDA-MB-231 [3] = test: Antiproliferative activity against human MDA-MB-231 cells after 3 days by MTT assay; format: functional, cell-based; settings: MDA-MB-231, 72 h
Method in brief: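 MDA-MB-231 cells kept in RPMI 1640 with 10% heat-inactivated FBS and 25 mM HEPES at 37 °C in 5% CO2. Plated at about 15 000/well and preincubated 1 day, then exposed to compound for 3 days at 37 °C, with doses in triplicate. MTT added for 4 h, formazan dissolved in detergent overnight at room temperature in the dark, OD read at 580 nm against a cell-free blank. Cell numbers from a calibration curve; IC50 from dose-response curves.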

OVCAR-8 = test: Cytotoxicity against human OVCAR8 cells assessed as cell growth at 10 uM; format: functional; settings: read-out: Activity; method in brief: as §1
UACC-257 = test: Cytotoxicity against human UACC257 cells assessed as cell growth at 10 uM; format: functional; settings: read-out: Activity
KM12 = test: Cytotoxicity against human KM12 cells assessed as cell growth at 10 uM; format: functional; settings: read-out: Activity; method in brief: as §1

Compound C=C(C)[C@@H]1CC[C@]2(C(O)=S)CC[C@]3(C)[C@H](CC[C@@H]4[C@@]5(C)CC[C@H](O)C(C)(C)[C@@H]5CC[C@]43C)[C@@H]12 has a growth at 10 µM (SF-539) of 111%, a growth at 10 µM (SK-OV-3) of 113% and a growth at 10 µM (A498) of 129%. For the same compound, the growth at 10 µM (SNB-75) was 108%, the growth at 10 µM (MOLT-4) was 131% and the growth at 10 µM (ACHN) was 96.3%. It also gave a growth at 10 µM (HL-60(TB)) of 134%, a growth at 10 µM (CAKI-1) of 100% and a growth at 10 µM (HCT-15) of 104%. For the same compound, the IC50 (HCT-116) was greater than 25 µM, the growth at 10 µM (A549) was 93% and the growth at 10 µM (NCI-H460) was 109%. For the same compound, the growth at 10 µM (MCF7) was 100%, the growth at 10 µM (UACC-62) was 96.8% and the inhibition [1] was “inactive”. The growth at 10 µM (M14) was 96%, the growth at 10 µM (MDA-MB-231 [2]) was 114% and the growth at 10 µM (Malme-3M) was 102%. It also gave a growth at 10 µM (SN12C) of 102%, a growth at 10 µM (NCI-H322M) of 109% and a growth at 10 µM (SK-MEL-5) of 99.7%. For the same compound, the growth at 10 µM (HCC 2998) was 128%, the growth at 10 µM (OVCAR-3) was 94.9% and the IC50 (SW948) was greater than 25 µM. It also gave a growth at 10 µM (TK-10) of 94.2%, a growth at 10 µM (LOX IMVI) of 101% and a growth at 10 µM (RPMI-8226) of 113%. For the same compound, the growth at 10 µM (NCI-H226) was 108%, the growth at 10 µM (SF-295) was 98.4% and the IC50 (MDA-MB-231 [3]) was greater than 25 µM. For the same compound, the growth at 10 µM (OVCAR-8) was 101%, the growth at 10 µM (UACC-257) was 105% and the growth at 10 µM (KM12) was 84.7%.
